Test results published in article PMC5766731 (Clinical Pharmacokinetics, 2017).

What was measured:
[1] = Part I single ascending-dose pharmacokinetics; format: in vivo, human; details: for t max / AUCt / AUC∞ / C max / CL/F_obs / V z/F_obs / t ½ / λz: part I, fasted; for t max: mean (range) per footnote; for AUCt / AUC∞ / C max / CL/F_obs / V z/F_obs / t ½ / λz: mean ± SD
[2] = Part III sex and food effect pharmacokinetics; format: in vivo, human; details: fed vs fasting, single 150 mg
Procedure, shortened: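 Open-label crossover at a single 150 mg oral dose, with at least 14 days washout and an overnight fast of at least 10 h before each dose. Period I: 12 subjects (6 men, 6 women), fasted. Period II: 10 subjects (5 men, 5 women) given a high-fat, roughly 800–1000 calorie breakfast 30 min pre-dose. Drug measured in diluted blood by LC-MS/MS (2–5000 ng/mL). Food effect tested by two-sided t test, α = 0.05.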

For `O=C(O)CNC(=O)c1c(O)c2ccccc2n(OCC2CC2)c1=O` [ZYAN1], the “dose proportionality of C max and AUC” value ([1]; 30-fold single dose range, slight deviation at higher doses) was “almost dose-proportional increase”, the “V d, range” value ([1]; across single doses 10-300 mg) was 28 to 47 L and the “apparent oral CL, range” value ([1]; across single doses 10-300 mg) was 2 to 2.9 L/h. The t max ([1]; single oral dose 10 mg) was 2.50 (1.50–3.00) h, the AUCt ([1]; single oral dose 10 mg) was 3597.269 ± 549.116 ng·h/mL and the “AUC∞” value ([1]; single oral dose 10 mg) was 3659.531 ± 551.508 ng·h/mL. For the same molecule, the C max ([1]; single oral dose 10 mg) was 566.467 ± 163.031 ng/mL, the CL/F_obs ([1]; single oral dose 10 mg) was 2784.592 ± 417.679 mL/h and the “V z/F_obs” value ([1]; single oral dose 10 mg) was 27,683.707 ± 4805.113 mL. The “t ½” value ([1]; single oral dose 10 mg) was 6.976 ± 1.390 h, the λz ([1]; single oral dose 10 mg) was 0.102 ± 0.019 h⁻¹ and the t max ([1]; single oral dose 25 mg) was 1.25 (1.00–2.50) h. For the same molecule, the AUCt ([1]; single oral dose 25 mg) was 9177.789 ± 2359.163 ng·h/mL, the “AUC∞” value ([1]; single oral dose 25 mg) was 9269.839 ± 2396.986 ng·h/mL and the C max ([1]; single oral dose 25 mg) was 1634.500 ± 299.429 ng/mL. For the same molecule, the CL/F_obs ([1]; single oral dose 25 mg) was 2870.759 ± 817.646 mL/h, the “V z/F_obs” value ([1]; single oral dose 25 mg) was 27,950.696 ± 5329.29 mL and the “t ½” value ([1]; single oral dose 25 mg) was 6.917 ± 0.923 h. The λz ([1]; single oral dose 25 mg) was 0.102 ± 0.016 h⁻¹, the t max ([1]; single oral dose 50 mg) was 2.25 (1.00–5.00) h and the AUCt ([1]; single oral dose 50 mg) was 24,518.328 ± 5125.235 h·ng/mL. For the same molecule, the “AUC∞” value ([1]; single oral dose 50 mg) was 24,847.379 ± 5242.290 h·ng/mL, the C max ([1]; single oral dose 50 mg) was 2959.333 ± 686.898 ng/mL and the CL/F_obs ([1]; single oral dose 50 mg) was 2084.748 ± 417.943 mL/h. For the same molecule, the “V z/F_obs” value ([1]; single oral dose 50 mg) was 30,578.971 ± 10,323.282 mL, the “t ½” value ([1]; single oral dose 50 mg) was 10.434 ± 3.857 h and the λz ([1]; single oral dose 50 mg) was 0.074 ± 0.024 h⁻¹. For the same molecule, the t max ([1]; single oral dose 100 mg) was 2.25 (1.00–5.00) h, the AUCt ([1]; single oral dose 100 mg) was 46,844.762 ± 13,259.837 h·ng/mL and the “AUC∞” value ([1]; single oral dose 100 mg) was 47,320.651 ± 13,358.696 h·ng/mL. For the same molecule, the C max ([1]; single oral dose 100 mg) was 6745.000 ± 1958.132 ng/mL, the CL/F_obs ([1]; single oral dose 100 mg) was 2271.507 ± 686.413 mL/h and the “V z/F_obs” value ([1]; single oral dose 100 mg) was 33,572.508 ± 10,971.959 mL. The “t ½” value ([1]; single oral dose 100 mg) was 10.685 ± 3.249 h, the λz ([1]; single oral dose 100 mg) was 0.071 ± 0.023 h⁻¹ and the t max ([1]; single oral dose 150 mg) was 3.00 (2.50–5.00) h. For the same molecule, the AUCt ([1]; single oral dose 150 mg) was 54,401.071 ± 12,592.181 h·ng/mL, the “AUC∞” value ([1]; single oral dose 150 mg) was 54,672.481 ± 12,686.075 h·ng/mL and the C max ([1]; single oral dose 150 mg) was 8119.333 ± 1269.627 ng/mL. For the same molecule, the CL/F_obs ([1]; single oral dose 150 mg) was 2891.042 ± 782.208 mL/h, the “V z/F_obs” value ([1]; single oral dose 150 mg) was 46,536.434 ± 9434.457 mL and the “t ½” value ([1]; single oral dose 150 mg) was 11.357 ± 1.616 h. The λz ([1]; single oral dose 150 mg) was 0.062 ± 0.008 h⁻¹, the t max ([1]; single oral dose 200 mg) was 2.25 (1.50–5.00) h and the AUCt ([1]; single oral dose 200 mg) was 76,515.016 ± 6992.709 h·ng/mL. The “AUC∞” value ([1]; single oral dose 200 mg) was 76,728.333 ± 7061.227 h·ng/mL, the C max ([1]; single oral dose 200 mg) was 12,080.667 ± 3430.123 ng/mL and the CL/F_obs ([1]; single oral dose 200 mg) was 2625.566 ± 248.239 mL/h. For the same molecule, the “V z/F_obs” value ([1]; single oral dose 200 mg) was 36,035.031 ± 6400.263 mL, the “t ½” value ([1]; single oral dose 200 mg) was 9.502 ± 1.270 h and the λz ([1]; single oral dose 200 mg) was 0.074 ± 0.01 h⁻¹. The t max ([1]; single oral dose 300 mg) was 2.00 (1.00–5.00) h, the AUCt ([1]; single oral dose 300 mg) was 115,898.815 ± 45,549.563 h·ng/mL and the “AUC∞” value ([1]; single oral dose 300 mg) was 116,226.587 ± 45,834.174 h·ng/mL. For the same molecule, the C max ([1]; single oral dose 300 mg) was 17,858.333 ± 2899.189 ng/mL, the CL/F_obs ([1]; single oral dose 300 mg) was 2835.924 ± 799.195 mL/h and the “V z/F_obs” value ([1]; single oral dose 300 mg) was 38,836.681 ± 12,903.706 mL. For the same molecule, the “t ½” value ([1]; single oral dose 300 mg) was 9.484 ± 1.325 h, the λz ([1]; single oral dose 300 mg) was 0.074 ± 0.011 h⁻¹ and the “t ½, range” value ([1]; single doses 10-300 mg) was 6.9 to 11.3 h. For the same molecule, the “median time to C max (t max)” value ([1]; single doses 10-300 mg (30-fold range)) was “approximately 2.5 h” and the “decrease of C max by ingestion of food” value [2] was 2.39 times.
